Test results published in ChEMBL document CHEMBL4321805, “A Conformational Restriction Strategy for the Identification of a Highly Selective Pyrimido-pyrrolo-oxazine mTOR Inhibitor” (J Med Chem, 2019).
pIC50, pKi: −log10 of the molar value.

How the values were obtained:
mTORC2 = mTORC2 (Homo sapiens, UniProt P42345); test: Inhibition of mTORC2 in human A2058 cells assessed as reduction in PKB phosphorylation at S473 residues incubated for 1 hr by Western blot analysis; format: cell-based
Outline: (§1)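 In-cell Western assay. A2058 cells (2 × 10^4/well) grown 24 h at 37 °C, 5% CO2, then exposed 1 h to inhibitor or DMSO. Cells fixed in 4% PFA, blocked, and stained for the phospho-protein with α-tubulin as internal standard; infrared fluorescence read-out. Signals normalized to tubulin and to DMSO controls to derive IC50.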

mTORC1 = mTORC1 (Homo sapiens, UniProt P42345); test: Inhibition of mTORC1 in human A2058 cells assessed as reduction in ribosomal protein S6 phosphorylation at Ser235/236 residues incubated for 1 hr by Western blot analysis; format: cell-based; outline: as §1
Homo sapiens [1] = organism: Homo sapiens; test: Selectivity ratio of Ki for inhibition of alexa fluor 647-labeled kinase tracer 314 binding to recombinant human full-length N-terminal His6-tagged p110alpha/p85alpha expressed in baculovirus expression system to Ki for inhibition of alexa fluor 647-labeled kinase tracer 314 binding to recombinant human N-terminal GST-fused mTOR (1360 to 2549 residues) expressed in baculovirus expression system
Outline: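 Ratio of Ki values from the TR-FRET tracer 314 displacement assays. p110α: His6-tagged enzyme, biotin anti-His antibody and Eu-streptavidin (2 nM each), tracer at 20 nM, buffer 50 mM HEPES pH 7.5, 10 mM MgCl2, 1 mM EGTA, 0.01% Brij-35. mTOR: GST-mTOR 1360–2549, Eu-anti-GST, tracer 10 nM, HEPES/5 mM MgCl2/EGTA/Pluronic buffer.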

Homo sapiens [2] = organism: Homo sapiens; test: Selectivity ratio of Kd for binding affinity to human wild-type partial length PI3Kalpha (R108 to N1068 residues) expressed in mammalian expression system to Kd for binding affinity to wild-type human partial length mTOR (L1382 to W2549 residues) expressed in mammalian expression system
Outline: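 Ratio of Kd values from the DNA-tagged kinase competition binding assay (qPCR read-out, 11-point 3-fold dilution from 30 μM, Hill fit with slope −1, duplicates): PI3Kα Kd divided by mTOR Kd.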

[3] = biological target: Serine/threonine-protein kinase mTOR (Homo sapiens, UniProt P42345); test: Inhibition of alexa fluor 647-labeled kinase tracer 314 binding to recombinant human N-terminal GST-fused mTOR (1360 to 2549 residues) expressed in baculovirus expression system by TR-FRET assay
Outline: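 LanthaScreen TR-FRET tracer displacement. GST-fused truncated mTOR (aa 1360–2549) detected with Eu-anti-GST antibody (2 nM). […] Buffer: 50 mM HEPES, 5 mM MgCl2, 1 mM EGTA, 0.01% Pluronic F-127. Ki derived from displacement.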

[4] = biological target: PI3-kinase p110-alpha/p85-alpha (Homo sapiens, UniProt P42336); test: Inhibition of alexa fluor 647-labeled kinase tracer 314 binding to recombinant human full-length N-terminal His6-tagged p110alpha/p85alpha expressed in baculovirus expression system by TR-FRET assay
Cytochrome P450 1A1 = biological target: T1, Cytochrome P450 1A1 (Homo sapiens, UniProt P04798); test: Drug level treated with 5-((R)-4-((R)-3-Methylmorpholino)-5a,6,8,9-tetrahydro-5H-pyrimido[5',4':4,5]pyrrolo[2,1-c][1,4]oxazin-2-yl)pyrimidin-2-amine assessed as recombinant human CYP1A1-mediated compound formation incubated for 60 mins by LC/MS analysis; format: ADME; conditions: recombinant enzyme, 1 h
T1 sequence (P04798 whole entry): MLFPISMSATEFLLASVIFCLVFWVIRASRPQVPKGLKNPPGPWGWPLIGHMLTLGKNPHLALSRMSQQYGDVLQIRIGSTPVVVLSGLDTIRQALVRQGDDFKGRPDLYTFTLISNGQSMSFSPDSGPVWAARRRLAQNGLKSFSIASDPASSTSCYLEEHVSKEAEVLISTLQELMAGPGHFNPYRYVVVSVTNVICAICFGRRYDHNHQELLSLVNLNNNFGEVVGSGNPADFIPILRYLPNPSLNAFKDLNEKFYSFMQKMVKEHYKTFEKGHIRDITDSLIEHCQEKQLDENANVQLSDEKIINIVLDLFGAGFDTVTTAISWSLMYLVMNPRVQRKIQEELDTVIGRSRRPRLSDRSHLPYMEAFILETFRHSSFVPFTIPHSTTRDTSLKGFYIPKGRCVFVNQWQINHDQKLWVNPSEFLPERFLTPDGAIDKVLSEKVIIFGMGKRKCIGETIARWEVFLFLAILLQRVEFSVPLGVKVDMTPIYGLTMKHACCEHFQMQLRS
Outline: (§2)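 Human recombinant CYP1A1 or CYP1A2 Supersomes (25 pmol/mL) incubated with compound at 1 μM (0.25% DMSO) plus NADP+-regenerating cofactors at 37 °C for 60 min. Reaction stopped with ACN containing internal standard. Parent and metabolites expressed as percentage of total peak areas.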

Cytochrome P450 1A2 = biological target: T2, Cytochrome P450 1A2 (Homo sapiens, UniProt P05177); test: Drug level treated with 5-((R)-4-((R)-3-Methylmorpholino)-5a,6,8,9-tetrahydro-5H-pyrimido[5',4':4,5]pyrrolo[2,1-c][1,4]oxazin-2-yl)pyrimidin-2-amine assessed as recombinant human CYP1A2-mediated compound formation incubated for 60 mins by LC/MS analysis; format: ADME; conditions: recombinant enzyme, 1 h; outline: as §2
T2 sequence (P05177 whole entry): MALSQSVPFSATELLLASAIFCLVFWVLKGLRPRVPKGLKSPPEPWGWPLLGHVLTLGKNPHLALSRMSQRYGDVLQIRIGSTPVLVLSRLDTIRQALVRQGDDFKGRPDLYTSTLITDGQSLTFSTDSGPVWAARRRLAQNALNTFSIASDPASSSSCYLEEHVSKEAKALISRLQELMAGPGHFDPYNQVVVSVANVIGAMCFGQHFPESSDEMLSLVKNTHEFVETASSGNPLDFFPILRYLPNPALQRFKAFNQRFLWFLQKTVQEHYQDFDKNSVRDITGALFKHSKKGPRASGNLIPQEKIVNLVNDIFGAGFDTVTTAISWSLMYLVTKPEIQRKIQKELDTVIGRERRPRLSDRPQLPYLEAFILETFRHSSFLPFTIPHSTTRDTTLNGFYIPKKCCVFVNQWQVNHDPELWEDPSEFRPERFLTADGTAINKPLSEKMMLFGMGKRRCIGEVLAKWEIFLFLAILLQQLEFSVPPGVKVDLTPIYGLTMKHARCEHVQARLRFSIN

PI3-kinase p110-alpha/p85-alpha, sequence (P27986 whole entry): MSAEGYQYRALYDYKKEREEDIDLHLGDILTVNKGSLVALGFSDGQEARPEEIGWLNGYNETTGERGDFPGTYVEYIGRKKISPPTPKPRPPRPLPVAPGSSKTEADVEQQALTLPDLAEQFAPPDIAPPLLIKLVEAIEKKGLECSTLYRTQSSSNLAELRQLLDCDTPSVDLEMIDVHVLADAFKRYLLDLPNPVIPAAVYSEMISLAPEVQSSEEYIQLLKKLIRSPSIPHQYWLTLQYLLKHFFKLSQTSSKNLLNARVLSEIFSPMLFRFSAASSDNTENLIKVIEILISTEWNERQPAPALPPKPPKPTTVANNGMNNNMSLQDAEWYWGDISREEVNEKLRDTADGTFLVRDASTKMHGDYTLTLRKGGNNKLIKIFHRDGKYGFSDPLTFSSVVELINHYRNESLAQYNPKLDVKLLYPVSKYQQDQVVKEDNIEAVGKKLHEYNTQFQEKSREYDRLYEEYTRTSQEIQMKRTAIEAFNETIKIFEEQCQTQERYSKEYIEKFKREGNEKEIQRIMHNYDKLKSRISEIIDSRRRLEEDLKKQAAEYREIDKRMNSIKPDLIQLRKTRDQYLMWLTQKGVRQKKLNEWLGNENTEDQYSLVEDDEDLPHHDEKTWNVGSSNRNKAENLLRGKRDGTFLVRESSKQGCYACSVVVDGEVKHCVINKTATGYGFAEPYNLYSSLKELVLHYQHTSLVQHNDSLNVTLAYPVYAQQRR
PI3-kinase p110-alpha/p85-alpha, sequence (P42336 whole entry): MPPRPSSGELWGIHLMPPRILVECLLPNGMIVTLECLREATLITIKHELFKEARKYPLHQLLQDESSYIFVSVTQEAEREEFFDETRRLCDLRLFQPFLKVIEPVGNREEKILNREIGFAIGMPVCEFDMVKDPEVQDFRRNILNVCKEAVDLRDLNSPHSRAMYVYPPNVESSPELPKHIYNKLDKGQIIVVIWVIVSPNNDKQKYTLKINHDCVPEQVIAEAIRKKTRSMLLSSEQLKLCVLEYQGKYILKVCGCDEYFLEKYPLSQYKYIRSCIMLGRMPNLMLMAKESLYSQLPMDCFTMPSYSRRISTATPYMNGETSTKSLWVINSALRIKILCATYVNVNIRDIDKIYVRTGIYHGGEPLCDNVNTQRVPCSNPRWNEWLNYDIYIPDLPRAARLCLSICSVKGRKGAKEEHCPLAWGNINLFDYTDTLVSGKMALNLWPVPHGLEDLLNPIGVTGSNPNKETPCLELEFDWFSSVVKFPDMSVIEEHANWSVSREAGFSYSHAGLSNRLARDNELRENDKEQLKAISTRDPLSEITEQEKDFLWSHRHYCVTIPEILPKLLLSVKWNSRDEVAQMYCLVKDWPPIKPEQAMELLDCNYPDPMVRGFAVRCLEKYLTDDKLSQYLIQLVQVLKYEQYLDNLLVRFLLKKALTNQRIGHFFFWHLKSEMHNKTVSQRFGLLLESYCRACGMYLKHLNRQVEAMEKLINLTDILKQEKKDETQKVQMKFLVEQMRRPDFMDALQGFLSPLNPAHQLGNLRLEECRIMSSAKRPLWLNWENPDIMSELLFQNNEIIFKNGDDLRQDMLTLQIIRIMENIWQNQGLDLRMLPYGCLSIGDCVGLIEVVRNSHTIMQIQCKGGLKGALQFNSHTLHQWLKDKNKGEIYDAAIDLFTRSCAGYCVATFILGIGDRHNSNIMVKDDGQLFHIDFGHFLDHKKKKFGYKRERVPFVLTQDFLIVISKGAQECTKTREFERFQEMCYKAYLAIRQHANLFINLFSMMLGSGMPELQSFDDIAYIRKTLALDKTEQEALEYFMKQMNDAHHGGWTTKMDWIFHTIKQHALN

| SMILES | pIC50 (mTORC2) | pIC50 (mTORC1) | Ratio Ki (Homo sapiens [1]) | Selectivity ratio (Homo sapiens [2]) | pKi [3] | pKi [4] | Drug metabolism (Cytochrome P450 1A1) | Drug metabolism (Cytochrome P450 1A2) |
| --- | --- | --- | --- | --- | --- | --- | --- | --- |
| Nc1cc(C(F)F)c(-c2nc(N3C4CCC3COC4)nc(N3C4CCC3COC4)n2)cn1 | 6.72 | 7.07 | 389 | > 3700 | – | – | – | – |
| C[C@H]1COCCN1c1nc(-c2ccc(N)nc2)nc2c1C[C@@H]1COCCN21 | 6.71 | 6.83 | 43 | – | 8.04 | 6.41 | – | – |
| Nc1cc(C(F)(F)F)c(-c2nc(N3CCCCC3)c3c(n2)N2CCOC[C@@H]2C3)cn1 | 4.66 | 4.36 | – | – | – | 5.55 | – | – |
| Nc1ccc(-c2nc(N3CCOCC3)c3c(n2)N2CCOC[C@H]2C3)cn1 | 6.93 to 6.94 | 7.02 | 18 to 18.3 | – | 7.62 | 6.36 | – | – |
| C[C@H]1COCCN1c1nc(-c2ccc(N)nc2)nc2c1C[C@H]1COCCN21 | 6.38 | 6.36 | 0.9 | – | 6.98 | 7.01 | – | – |
| Nc1ccc(-c2nc(N3C4CCC3COC4)c3c(n2)N2CCOC[C@@H]2C3)cn1 | 6.41 | 6.45 | 54 | – | 7.22 | 5.49 | – | – |
| C[C@@H]1COCCN1c1nc(-c2ccc(N)nc2)nc2c1C[C@H]1COCCN21 | 6.44 | 6.64 | 30 | – | 7.51 | 6.03 | – | – |
| Nc1cc(C(F)(F)F)c(-c2nc(N3CCCCC3)c3c(n2)N2CCOC[C@H]2C3)cn1 | 5.68 | 5.58 | – | – | – | 6.86 | – | – |
| CC1(C)COCCN1c1nc(-c2ccc(N)nc2)nc2c1C[C@@H]1COCCN21 | 6.39 | 6.87 | 16 | – | 7.62 | 6.42 | – | – |
| Nc1cc(C(F)(F)F)c(-c2nc(N3CCOCC3)c3c(n2)N2CCOC[C@@H]2C3)cn1 | 6.45 | 6.12 | – | – | – | 7.68 | – | – |
| COC(OC)c1nc(N)ncc1-c1nc2c(c(N3CCOC[C@H]3C)n1)C[C@@H]1COCCN21 | 6.27 | 6.42 | 2 | – | 7.47 | 7.18 | – | – |
| Cc1cc(N)ncc1-c1nc2c(c(N3CCOC[C@H]3C)n1)C[C@@H]1COCCN21 | 5.81 | 6.08 | 33 | – | 7.07 | 5.56 | – | – |
| COc1cc(N)ncc1-c1nc2c(c(N3CCOC[C@H]3C)n1)C[C@@H]1COCCN21 | 5.43 | 5.60 | 77 | – | 6.68 | 4.80 | – | – |
| Nc1ccc(-c2nc(N3CCOCC3)nc3c2C[C@@H]2COCCN32)cn1 | 5.81 | 5.73 | 0.4 | – | 5.89 | 6.27 | – | – |
| Nc1cc(C(F)(F)F)c(-c2nc(N3CCOCC3)c3c(n2)N2CCCC[C@@H]2C3)cn1 | 6.49 | 5.91 | – | – | – | 7.32 | – | – |
| CC1(C)COCCN1c1nc(-c2ccc(N)nc2)nc2c1C[C@H]1COCCN21 | 5.88 | 6.00 | 59 | – | 6.92 | 5.14 | – | – |
| Nc1ccc(-c2nc(N3CCOCC3)c3c(n2)N2CCOC[C@@H]2C3)cn1 | 6.71 | 6.79 | 1.1 | – | 7.16 | 7.12 | – | – |
| Nc1cc(C(F)(F)F)c(-c2nc(N3CCOCC3)c3c(n2)N2CCCC[C@H]2C3)cn1 | 6.39 | 6.03 | – | – | – | 7.66 | – | – |
| CC(C=O)N(CCO)c1nc(-c2cnc(N)nc2)nc2c1C[C@@H]1COC=CN21 (stereo not given in full) | – | – | – | – | – | – | Metabolite_Detected | – |
| Cc1cc(-c2nc3c(c(N4CCOC[C@H]4C)n2)C[C@@H]2COCCN32)cnc1N | 6.31 | 6.54 | 172 | – | 7.25 | 5.02 | – | – |
| Nc1ccc(-c2nc(N3CCOCC3)nc3c2C[C@H]2COCCN32)cn1 | 5.73 | 5.75 | 1.1 | – | 6.09 | 6.06 | – | – |
| Nc1ccc(-c2nc(N3C4CCC3COC4)c3c(n2)N2CCOC[C@H]2C3)cn1 | 6.82 | 6.88 | 36 | – | 7.51 | 5.96 | – | – |
| Nc1ccc(-c2nc(N3CC4CCC(C3)O4)c3c(n2)N2CCOC[C@H]2C3)cn1 | 6.68 | 6.80 | 53 | – | 7.57 | 5.85 | – | – |
| CC(C=O)N(CCO)c1nc(-c2cnc(N)nc2)nc2c1C[C@@H]1COCCN21 (stereo not given in full) | – | – | – | – | – | – | Metabolite_Detected | Metabolite_Detected |
| COC(OC)c1cc(N)ncc1-c1nc2c(c(N3CCOC[C@H]3C)n1)C[C@@H]1COCCN21 | 5.19 | 5.62 | 3.7 | – | 6.52 | 5.95 | – | – |
| Nc1ccc(-c2nc(N3CC4CCC(C3)O4)c3c(n2)N2CCOC[C@@H]2C3)cn1 | 6.39 | 6.61 | 13 | – | 7.02 | 5.91 | – | – |
| Nc1cc(C(F)(F)F)c(-c2nc(N3CCOCC3)c3c(n2)N2CCOC[C@H]2C3)cn1 | 6.45 | 6.28 | – | – | – | 7.25 | – | – |
